# TRPC6 activator: activates the mouse TRPC6 cation channel; actives 0.13% (n = 310,000); HEK293-TRPC6 membrane potential dye fluorescence; hits give high values; Q61143; B-score at 10 µM;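 active = B-score of the integrated fluorescence ratio above library mean plus 3 SD, and starting fluorescence ratio within library mean plus 5 SD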;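 note: higher score means more depolarization so channel activation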
# Target sequence (Q61143 whole entry, looked up): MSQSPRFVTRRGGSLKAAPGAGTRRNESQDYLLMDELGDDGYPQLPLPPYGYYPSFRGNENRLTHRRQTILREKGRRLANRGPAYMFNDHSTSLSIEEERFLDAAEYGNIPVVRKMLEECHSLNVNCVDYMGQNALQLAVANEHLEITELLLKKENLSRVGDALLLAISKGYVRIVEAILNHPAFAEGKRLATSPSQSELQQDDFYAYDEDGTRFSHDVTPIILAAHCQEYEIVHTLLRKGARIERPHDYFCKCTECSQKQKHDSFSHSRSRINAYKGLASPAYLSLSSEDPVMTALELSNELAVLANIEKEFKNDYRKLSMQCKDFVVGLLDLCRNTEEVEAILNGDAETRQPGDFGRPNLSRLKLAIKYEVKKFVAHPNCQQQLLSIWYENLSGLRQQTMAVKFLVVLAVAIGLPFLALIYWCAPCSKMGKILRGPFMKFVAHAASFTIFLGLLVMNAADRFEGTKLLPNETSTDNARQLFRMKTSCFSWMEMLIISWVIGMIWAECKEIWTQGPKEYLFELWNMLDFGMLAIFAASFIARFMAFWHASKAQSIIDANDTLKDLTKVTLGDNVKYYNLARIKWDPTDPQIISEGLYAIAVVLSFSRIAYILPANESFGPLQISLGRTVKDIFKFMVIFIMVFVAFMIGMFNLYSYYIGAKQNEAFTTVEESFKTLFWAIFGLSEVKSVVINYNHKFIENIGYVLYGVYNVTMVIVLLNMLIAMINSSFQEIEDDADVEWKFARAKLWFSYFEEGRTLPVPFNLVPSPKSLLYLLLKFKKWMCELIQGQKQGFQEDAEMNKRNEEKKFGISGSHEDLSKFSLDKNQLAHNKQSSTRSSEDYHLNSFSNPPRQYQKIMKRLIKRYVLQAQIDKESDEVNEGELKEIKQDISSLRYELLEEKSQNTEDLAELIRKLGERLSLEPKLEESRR
# TRPC6 inhibitor: mouse TRPC6 channel inhibition. B-score at 10 µM. Q61143. AID 2553. actives 1.1% (n = 310,000). HEK293-TRPC6, membrane potential dye, ACh-evoked depolarization; hits give low values;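 active = B-score under library mean minus 3 SD, initial fluorescence not abnormally high, positive integrated signal ratio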;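 note: B-score derived from integrated fluorescence ratio over the kinetic read; more negative B-score means stronger inhibition of depolarization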
# TRPC4 potent: allosteric potentiators of mouse TRPC4 channel | actives 0.42% (n = 310,000) | B-score at 10 µM | HEK293 TRPC4beta/mu-opioid, DAMGO EC20, Fluo-4 Ca2+ flux; hits give high values;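 active = B-score of calcium response area above 5 SD of library B-scores, with initial fluorescence ratio within 5 SD of library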;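 note: B-score of integrated fluorescence ratio over time as area under calcium response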
# TRPC4 agonist: opens the mouse TRPC4 cation channel. B-score at 10 µM. AID 2237. HEK293 TRPC4beta/mu-opioid, Fluo4 calcium fluorescence; hits give high values. actives 0.49% (n = 310,000);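 active = B-score above 5 SD of library B-scores, and initial fluorescence ratio not above library mean plus 5 SD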;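 note: positive B-score marks a calcium rise read as TRPC4 activation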
#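 System – HEK293 cells stably co-expressing mouse TRPC4beta and mu-opioid receptor · Signal – Fluo4 calcium-sensitive dye fluorescence, kinetic, 1 Hz baseline · Benchmarks – buffer (low) and maximal DAMGO (high) · Read-out – B score of integrated fluorescence ratio per well · Incubation – dye loading 45 min room temperature, 110 s kinetic read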
# TRPC4 block: blocks the mouse TRPC4 cation channel; Q9QUQ5; HEK293 TRPC4beta/mu-opioid, DAMGO-evoked Fluo4 calcium flux; hits give low values; B-score at 10 µM; actives 0.39% (n = 300,000);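 active = B-score over 3 SD under the library average, no early fluorescence shift, positive overall ratio signal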
#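 Material: HEK293 cells with stable TRPC4beta plus mu-opioid receptor expression; probe or stimulus: DAMGO in two steps, submaximal then maximal; technique: Fluo4 calcium fluorescence by kinetic imaging, 5 s 1 Hz baseline; measure: integrated fluorescence ratio relative to baseline, converted to per-well B score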
# TRPC4 spec 2: second check of whether TRPC6 inhibitors also affect mouse TRPC4; inhibition, % at 10 µM; AID 2776; actives 42% (n = 920); shares compounds with TRPC6 inhibitor; HEK293 TRPC4/MOR, membrane potential dye fluorescence; channel activated by saturating DAMGO dose;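 active = compounds whose fluorescence signal differed from control wells by over 3 SD, either direction, in both duplicate plates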
# TRPC4 spec: tests whether TRPC6 inhibitors also affect mouse TRPC4; shares compounds with TRPC6 inhibitor; HEK293 TRPC4/mu-opioid, membrane potential fluorescence; activity change, negative = inhibition, % at 10 µM; actives 61% (n = 920); AID 2777;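 active = rise or fall in signal beyond 3 SD of buffer-only wells in both replicate plates, either sign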;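 note: integrated kinetic ratio of fluorescence range over baseline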
# HEK293 MPD ctr 2-1: parental HEK293 nonspecific activity of TRPC6 inhibitors, second screen; shares compounds with TRPC6 inhibitor; parental HEK293 membrane potential dye fluorescence; maximal acetylcholine challenge after compound addition; signal change vs control, % at 10 µM; actives 31% (n = 920);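 active = membrane potential signal moving either way by over 3 SD of the maximum-effect control, in both duplicate plates, meaning non-specific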
# HEK293 MPD ctr-1: checks TRPC6 inhibitor effects in parental HEK293 cells; shares compounds with TRPC6 inhibitor; parental HEK293 membrane potential dye fluorescence; membrane potential signal change, % at 10 µM; actives 60% (n = 920);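 active = membrane potential signal shifting up or down by more than 3 SD of buffer-only wells, on both duplicate plates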
# HEK293 MPD ctr-2: parental HEK293 nonspecific activity of TRPC6 modulators; shares compounds with TRPC6 inhibitor; membrane potential dye fluorescence; actives 51% (n = 2,400); AID 488924; membrane potential signal change, % at 10 µM;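 active = membrane potential signal moves up or down beyond 5 SD from buffer-only wells, on both duplicate plates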
# HEK293 MPD ctr 2-2: parental HEK293 nonspecific activity of TRPC6 modulators, second screen; membrane potential dye fluorescence; after compound, maximal acetylcholine stimulation; inhibition, % at 10 µM; actives 14% (n = 2,400); shares compounds with TRPC6 inhibitor;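 active = membrane potential signal drops by more than 5 SD from the mean control signal, in both duplicate plates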;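 note: plate controls were acetylcholine ECmax control wells for no effect and buffer only wells for full effect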
# TRPC4/MOR mod: tests whether TRPC6 modulators also affect mouse TRPC4. actives 69% (n = 2,400). shares compounds with TRPC6 inhibitor. percent change from control (negative = decrease, positive = increase), % at 10 µM. HEK293 TRPC4/mu-opioid, membrane potential fluorescence;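 active = membrane potential signal moved up or down beyond 5 SD of buffer control wells, in both duplicate plates, actives on both sides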;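 note: plate controls were assay buffer wells for no effect and DAMGO maximal-effect wells for full effect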
# TRPC4/MOR inh 2: second selectivity test of TRPC6 modulators against mouse TRPC4; actives 55% (n = 2,400); inhibition, % at 10 µM; shares compounds with TRPC6 inhibitor; HEK293 TRPC4/mu-opioid, membrane potential dye fluorescence; stimulated with maximal-effect DAMGO;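 active = drop in membrane potential signal beyond 5 SD of the control wells in both duplicate plates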;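 note: TRPC4 counter screen for TRPC6 hits run under conditions tuned for TRPC6 not TRPC4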
# TRPC6 block conf: mouse TRPC6 inhibitor confirmation | shares compounds with TRPC6 inhibitor | HEK293-TRPC6, membrane potential dye, ACh-evoked depolarization | actives 43% (n = 3,300) | inhibition, % at 10 µM;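 active = fluorescence ratio falls more than 5 SD below the full-stimulation control mean, in both duplicate runs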;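 note: integrated fluorescence ratio of peak minus minimum over baseline after agonist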
# TRPC6 act conf: confirmation of mouse TRPC6 activators | shares compounds with TRPC6 inhibitor | HEK293-TRPC6 membrane potential dye fluorescence, FDSS | activation, % at 10 µM | actives 11% (n = 2,800) | AID 488961;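 active = ratio signal rise beyond 5 SD above unstimulated control wells' mean, seen in both duplicate runs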;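 note: plate controls were buffer EC0 wells for no effect and acetylcholine ECmax response for full effect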
# * = called active by the depositor; i = inactive; x = not tested or not shown. Rows were chosen to be rich in hits. Some 2.3% of all compounds tested hit in one or more screens of this group.
SMILES,TRPC6 activator,TRPC6 inhibitor,TRPC4 potent,TRPC4 agonist,TRPC4 block,HEK293 MPD ctr-2,HEK293 MPD ctr 2-2,TRPC4/MOR mod,TRPC4/MOR inh 2,TRPC6 block conf,TRPC6 act conf,others
Cn1cccc1/C=C1\Cc2ccccc2C1=O,i,i,i,i,i,x,x,x,x,x,x,
CCNC(=O)COC(=O)C1CCN(S(=O)(=O)c2ccc3c(c2)OCCO3)CC1,i,i,i,i,i,x,x,x,x,x,x,
CCC(C)NC(=O)CCC(=O)Nc1ccc2nc(N3CCOCC3)cc(C)c2c1 (stereo not drawn),i,-5.54*,i,i,i,-260.0%*,i,-43.5%*,38.0%*,40.0%*,i,
COc1ccc2c(c1)N(C)/C(=C1/SC(=NCc3ccccc3)N(c3ccccc3)C1=O)S2,i,-6.46*,i,i,i,i,i,i,i,i,i,
COC(=O)C1=C(N)OC2=C(C(=O)CC(C)(C)C2)C1c1cc2c(cc1Cl)OCO2 (stereo not drawn),i,-9.28*,i,i,i,x,x,x,x,i,i,TRPC4 spec 2=34.0%*;TRPC4 spec=i;HEK293 MPD ctr 2-1=i;HEK293 MPD ctr-1=i
COc1ccc(OCC(O)CNC2CCCC2)cc1 (stereo not drawn),i,i,i,i,i,x,x,x,x,x,x,
CC(=O)NC(CC(=O)NCCCn1ccc2ccccc21)c1ccccc1 (stereo not drawn),i,i,i,i,i,x,x,x,x,x,x,
Cc1ccc(C(C)NC(=O)c2cc3cc(Br)ccc3oc2=N)cc1 (stereo not drawn),i,i,i,i,i,x,x,x,x,x,x,
CCOC(=O)Cn1c(=N)n(CCOc2ccc(Br)cc2)c2ccccc21,i,-7.74*,i,i,i,x,x,x,x,55.0%*,i,TRPC4 spec 2=43.5%*;TRPC4 spec=0.5%*;HEK293 MPD ctr 2-1=i;HEK293 MPD ctr-1=3.0%*
O=C(O)c1cc(NN=C2c3ccccc3-c3ccccc32)ccc1Cl,i,-5.41*,i,i,-8*,i,i,-11.5%*,59.0%*,61.0%*,x,
CCCC(=O)NC(c1ccc(N(C)C)cc1)c1ccc2cccnc2c1O (stereo not drawn),i,i,i,i,i,x,x,x,x,x,x,
CCOc1ccc(NC(=O)CN(C)C(=O)CCCOc2ccc(Br)cc2)cc1OCC,i,i,i,i,i,x,x,x,x,x,x,
CCOC(=O)C1CCN(C(=O)c2cc(S(=O)(=O)N3CCCCCC3)ccc2OC)CC1,i,i,i,i,i,x,x,x,x,x,x,
COc1ccc(S(=O)(=O)N2CCN(C(=O)c3cc(-c4ccc(C)cc4)n[nH]3)CC2)cc1,i,i,i,i,i,x,x,x,x,x,x,
COc1ccc(N2CCc3c(C)nc4c(OC)cc(OC)cc4c32)cc1,i,-5.72*,i,i,i,-173.0%*,75.5%*,-23.5%*,56.5%*,55.0%*,i,
COc1ccc(-c2n(CC(=O)OC3CC(C)CCC3C(C)C)c3ccccc3[n+]2C)cc1 (stereo not drawn),14.7*,-5.07*,i,i,i,536.0%*,i,108.0%*,56.0%*,49.5%*,191.5%*,
COc1cc(OC)c2c(-c3ccccc3)cc(=O)oc2c1C(CCN1CCCCC1)c1ccc(N(C)C)cc1 (stereo not drawn),i,-6.23*,i,116*,i,i,i,36.0%*,103.5%*,55.0%*,i,
CCC(=O)N/N=C/c1ccc(-c2ccc([N+](=O)[O-])cc2)o1,i,i,i,i,i,x,x,x,x,x,x,
CCN(CC)CCn1c2c(c(SCC(=O)Nc3ccc4c(c3)OCCO4)nc1=O)CCCC2,i,i,i,i,i,x,x,x,x,x,x,
COc1cccc2c1nc(C)c1cc(C)oc12,i,-5.78*,i,i,i,-315.5%*,i,-54.5%*,41.5%*,i,i,
COCCNc1c([N+](=O)[O-])c(=O)n(-c2ccccc2)c2ccccc12,i,i,i,i,i,x,x,x,x,x,x,
Cc1ccc2nc(C)c3c(c2c1)COC3,i,-6.28*,i,i,i,-165.0%*,84.0%*,-27.0%*,47.0%*,43.5%*,i,
CCOC(=O)c1[nH]c2ccc(OC)cc2c1NC(=O)/C=C/c1ccc2c(c1)OCO2,i,i,i,i,i,x,x,x,x,x,x,
CCOc1cc(/C=C/c2cc(C(F)(F)F)[nH]c(=O)n2)ccc1O,i,i,i,i,i,x,x,x,x,x,x,
Brc1ccc(-c2c[n+]3c(n2-c2ccccc2)SCC3)cc1,i,-7.24*,i,i,i,x,x,x,x,i,i,TRPC4 spec 2=i;TRPC4 spec=-14.9%*;HEK293 MPD ctr 2-1=-20.5%*;HEK293 MPD ctr-1=-228.5%*
C=C(C(=O)Nc1ccccc1)c1ccc(C)cc1,i,i,i,i,i,x,x,x,x,x,x,
COC(=O)c1cc2c(=O)n3ccccc3nc2n(Cc2cccnc2)c1=N,i,-7.8*,i,i,i,x,x,x,x,i,i,TRPC4 spec 2=75.0%*;TRPC4 spec=-33.2%*;HEK293 MPD ctr 2-1=i;HEK293 MPD ctr-1=-520.0%*

# Bioassay records: PubChem, Johns Hopkins Ion Channel Center
